{"source": "ChEMBL document CHEMBL1649111", "about": "“Restoration of susceptibility of intracellular methicillin-resistant Staphylococcus aureus to beta-lactams: comparison of strains, cells, and antibiotics” (Antimicrob Agents Chemother, 2008)", "key": {"Staphylococcus aureus [1]": {"test_system": "Staphylococcus aureus", "test": "Bacteriostatic activity against intracellular beta-lactamase negative methicillin-susceptible Staphylococcus aureus ATCC 25923 infected in activated human THP-1 cells assessed as decrease in bacterial growth after 24 hrs at pH 7.4", "assay_type": "functional", "procedure,_shortened": "(§1)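 THP-1 cells activated by 24-h culture with phorbol myristate acetate 2 mg/liter, then infected like unactivated THP-1. Cloxacillin dose range in mg/liter for 24 h. CFU per mg cell protein relative to the original inoculum, n = 3. Emin and Emax extrapolated from a Hill fit (slope 1), with EC50 as total drug; static concentration by graphical interpolation.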"}, "Staphylococcus aureus [2]": {"test_system": "Staphylococcus aureus", "test": "Bacteriostatic activity against beta-lactamase negative methicillin-susceptible Staphylococcus aureus ATCC 25923 infected in human THP-1 cells assessed as decrease in bacterial growth after 24 hrs at pH 5.5", "assay_type": "functional", "procedure,_shortened": "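MSSA ATCC 25923 phagocytized by unactivated THP-1 macrophages; extracellular antibiotic from about 0.01× to 100× the broth MIC at pH 5.5, with gentamicin 0.5 mg/liter to block extracellular growth. CFU per mg cell protein counted at 24 h vs. original inoculum (n = 3). A Hill equation (slope factor 1) gives Emin/Emax, extrapolated to infinitely low/high concentration. Static concentration is read by graphical interpolation.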"}, "Staphylococcus aureus [3]": {"test_system": "Staphylococcus aureus", "test": "Antimicrobial activity against intracellular hospital acquired methicillin-resistant Staphylococcus aureus ATCC 33591 infected in human Calu3 cells assessed as increase in bacterial count from original inoculum at low compound concentration after 24 hrs at pH 7.4", "assay_type": "functional, Calu-3", "procedure,_shortened": "(§2)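 Primary human skin keratinocytes or Calu-3 bronchial epithelial cells, given an inoculum of 5 × 10⁷ to 1 × 10⁸ bacteria/ml and 2 h for internalization. Post-phagocytosis load 1.5 × 10⁶ to 3.0 × 10⁶ CFU per mg cell protein. Cloxacillin dose range in mg/liter for 24 h, n = 3. Hill-derived Emin, Emax and EC50; static concentration interpolated.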"}, "Staphylococcus aureus [4]": {"test_system": "Staphylococcus aureus", "test": "Antimicrobial activity against hospital acquired methicillin-resistant and […] Staphylococcus aureus VRS2 obtained from patient with wound, skin and soft tissue infection by broth microdilution method at pH 5.5", "assay_type": "functional"}, "Staphylococcus aureus [5]": {"test_system": "Staphylococcus aureus", "test": "Antimicrobial activity against hospital acquired methicillin-resistant Staphylococcus aureus HMC546 infected in human THP-1 cells assessed as increase in bacterial count from original inoculum at low compound concentration after 24 hrs at pH 5.5", "assay_type": "functional", "procedure,_shortened": "(§3)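 Bacteria phagocytosed by unactivated human THP-1 macrophages, then incubated 24 h with extracellular antibiotic at about 0.01× to 100× the pH 5.5 broth MIC. CFU per mg cell protein counted against the original inoculum, n = 3. A Hill-equation fit (slope factor 1) gave Emin and Emax, extrapolated to infinitely low and high concentration, and EC50. Static concentration was graphically interpolated.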"}, "Staphylococcus aureus [6]": {"test_system": "Staphylococcus aureus", "test": "Antimicrobial activity against hospital acquired methicillin-resistant Staphylococcus aureus N4120032 obtained from wound infection opf patient infected in human THP-1 cells assessed as decrease in bacterial growth after 24 hrs at pH 5.5", "assay_type": "functional, organism-based", "settings": "N4120032, THP-1, 24 h", "procedure,_shortened": "as §3"}, "Staphylococcus aureus [7]": {"test_system": "Staphylococcus aureus", "test": "Antimicrobial activity against intracellular beta-lactamase negative methicillin-susceptible Staphylococcus aureus ATCC 25923 infected in human keratinocytes assessed as decrease in bacterial growth after 24 hrs at pH 7.4", "assay_type": "functional, organism-based", "settings": "ATCC 25923, 24 h", "procedure,_shortened": "as §2"}, "Staphylococcus aureus [8]": {"test_system": "Staphylococcus aureus", "test": "Antimicrobial activity against intracellular beta-lactamase negative methicillin-susceptible Staphylococcus aureus ATCC 25923 infected in human keratinocytes assessed as decrease in bacterial count from original inoculum at high compound concentration after 24 hrs at pH 7.4", "assay_type": "functional", "procedure,_shortened": "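Primary human skin keratinocytes or Calu-3 bronchial epithelial cells infected with MSSA ATCC 25923 at 5 × 10⁷ to 1 × 10⁸ bacteria/ml, 2 h internalization. Postphagocytosis inoculum 1.5 × 10⁶ to 3.0 × 10⁶ CFU/mg protein. Cloxacillin concentration range for 24 h; CFU/mg protein change vs. inoculum (n = 3). Hill fit gives Emin/Emax; static concentration by graphical interpolation.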"}, "THP-1": {"test_system": "THP-1", "test": "Ratio of intracellular to extracellular drug level in human THP1 cells at 250 mg/L after 24 hrs", "assay_type": "ADME, cell-based", "settings": "thp-1, 24 h", "procedure,_shortened": "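THP-1 cells incubated 24 h at 250 mg/liter extracellular drug. Cell lysates assayed microbiologically with MSSA ATCC 25923; content expressed per mg total protein. Cellular/extracellular ratio calculated assuming cell volume of 5 μl per mg protein.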"}, "Staphylococcus aureus [9]": {"test_system": "Staphylococcus aureus", "test": "Antimicrobial activity against intracellular beta-lactamase negative methicillin-susceptible Staphylococcus aureus ATCC 25923 infected in activated human THP-1 cells assessed as decrease in bacterial growth after 24 hrs at pH 7.4", "assay_type": "functional, organism-based", "settings": "ATCC 25923, THP-1, 24 h", "procedure,_shortened": "as §1"}, "Staphylococcus aureus [10]": {"test_system": "Staphylococcus aureus", "test": "Bacteriostatic activity against intracellular hospital acquired methicillin-resistant Staphylococcus aureus ATCC 33591 infected in human Calu3 cells assessed as decrease in bacterial growth after 24 hrs at pH 7.4", "assay_type": "functional, Calu-3", "procedure,_shortened": "as §2"}, "Staphylococcus aureus [11]": {"test_system": "Staphylococcus aureus", "test": "Bacteriostatic activity against Panton-valentine leukocidin positive community acquired methicillin-resistant Staphylococcus aureus N4090440 infected in human THP-1 cells assessed as decrease in bacterial growth after 24 hrs at pH 5.5", "assay_type": "functional", "procedure,_shortened": "(§4)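 Human THP-1 macrophages infected with each S. aureus strain. Cloxacillin added extracellularly at about 0.01× to 100× the broth MIC measured at pH 5.5, with gentamicin 0.5 mg/liter to stop extracellular growth. Incubated 24 h. CFU counted per mg cell protein as change from the post-phagocytosis inoculum, n = 3. Emin, Emax and EC50 from a Hill fit; static concentration by graphical interpolation.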"}, "Staphylococcus aureus [12]": {"test_system": "Staphylococcus aureus", "test": "Antimicrobial activity against animal acquired methicillin-resistant Staphylococcus aureus N7112046 infected in human THP-1 cells assessed as decrease in bacterial count from original inoculum at high compound concentration after 24 hrs at pH 5.5", "assay_type": "functional", "procedure,_shortened": "as §3"}, "Staphylococcus aureus [13]": {"test_system": "Staphylococcus aureus", "test": "Antimicrobial activity against hospital acquired methicillin-resistant and vancomycin-intermediate Staphylococcus aureus VRS2 obtained from wound, skin and soft tissue infection of patient infected in human THP-1 cells assessed as decrease in bacterial growth after 24 hrs at pH 5.5", "assay_type": "functional, cell-based", "settings": "VRS2, THP-1, 24 h", "procedure,_shortened": "as §4"}, "Staphylococcus aureus [14]": {"test_system": "Staphylococcus aureus", "test": "Antimicrobial activity against Panton-valentine leukocidin positive community acquired methicillin-resistant Staphylococcus aureus N4042228 infected in human THP-1 cells assessed as decrease in bacterial growth after 24 hrs at pH 5.5", "assay_type": "functional, organism-based", "settings": "N4042228, THP-1, 24 h", "procedure,_shortened": "as §3"}, "Staphylococcus aureus [15]": {"test_system": "Staphylococcus aureus", "test": "Antimicrobial activity against Panton-valentine leukocidin positive community acquired methicillin-resistant Staphylococcus aureus N4090440 obtained from wound infection of patient by broth microdilution method at pH 5.5", "assay_type": "functional"}, "Staphylococcus aureus [16]": {"test_system": "Staphylococcus aureus", "test": "Bacteriostatic activity against hospital acquired methicillin-resistant Staphylococcus aureus N4120210 infected in human THP-1 cells assessed as decrease in bacterial growth after 24 hrs at pH 5.5", "assay_type": "functional", "procedure,_shortened": "as §4"}, "Staphylococcus aureus [17]": {"test_system": "Staphylococcus aureus", "test": "Antimicrobial activity against Panton-valentine leukocidin positive community acquired methicillin-resistant Staphylococcus aureus N4090440 obtained from wound infection of patient by broth microdilution method at pH 7.4", "assay_type": "functional", "procedure,_shortened": "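Minimal inhibitory concentration by broth microdilution at pH 7.4, read in mg/liter. The MRSA genotype was confirmed by mecA PCR, and the SCCmec subgroup was assigned by multiplex PCR.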"}, "Staphylococcus aureus [18]": {"test_system": "Staphylococcus aureus", "test": "Bacteriostatic activity against hospital acquired methicillin-resistant Staphylococcus aureus ATCC 33591 infected in human THP-1 cells assessed as decrease in bacterial growth after 24 hrs at pH 7.4", "assay_type": "functional", "procedure,_shortened": "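THP-1 macrophages, unactivated, infected with MRSA ATCC 33591. Cloxacillin over a range of extracellular concentrations (mg/liter) with a 24-h exposure. CFU per mg cell protein as change from the original inoculum, n = 3. Hill equation fitted with slope factor 1; static concentration (no change from inoculum) read by graphical interpolation.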"}}, "data": [{"smiles": "Cc1onc(-c2ccccc2Cl)c1C(=O)N[C@@H]1C(=O)N2[C@@H]1SC(C)(C)[C@@H]2C(=O)O", "note": "[CLOXACILLIN]", "values": [{"measurement": "Activity", "setting": "Staphylococcus aureus [1]", "result": 1.3, "unit": "mg/L"}, {"measurement": "Activity", "setting": "Staphylococcus aureus [2]", "result": 11, "unit": "×MIC"}, {"measurement": "log10cfu", "setting": "Staphylococcus aureus [3]", "result": 2.39}, {"measurement": "MIC", "setting": "Staphylococcus aureus [4]", "result": 0.06, "unit": "µg/mL"}, {"measurement": "log10cfu", "setting": "Staphylococcus aureus [5]", "result": 2.06}, {"measurement": "EC50", "setting": "Staphylococcus aureus [6]", "result": 9.26, "unit": "×MIC"}, {"measurement": "EC50", "setting": "Staphylococcus aureus [7]", "result": 0.42, "unit": "µg/mL"}, {"measurement": "log10cfu", "setting": "Staphylococcus aureus [8]", "result": 0.95}, {"measurement": "Ratio", "setting": "THP-1", "result": 0.28}, {"measurement": "EC50", "setting": "Staphylococcus aureus [9]", "result": 0.43, "unit": "µg/mL"}, {"measurement": "Activity", "setting": "Staphylococcus aureus [10]", "result": 1, "unit": "mg/L"}, {"measurement": "Activity", "setting": "Staphylococcus aureus [11]", "result": 17.4, "unit": "×MIC"}, {"measurement": "log10cfu", "setting": "Staphylococcus aureus [12]", "result": 0.72}, {"measurement": "EC50", "setting": "Staphylococcus aureus [13]", "result": 3.63, "unit": "×MIC"}, {"measurement": "EC50", "setting": "Staphylococcus aureus [14]", "result": 10.8, "unit": "×MIC"}, {"measurement": "MIC", "setting": "Staphylococcus aureus [15]", "result": 0.03, "unit": "µg/mL"}, {"measurement": "Activity", "setting": "Staphylococcus aureus [16]", "result": 35.5, "unit": "×MIC"}, {"measurement": "MIC", "setting": "Staphylococcus aureus [17]", "result": 0.5, "unit": "µg/mL"}, {"measurement": "Activity", "setting": "Staphylococcus aureus [18]", "result": 0.9, "unit": "mg/L"}]}]}
